Calls of active or inactive are those of the source. The calls are words filed in the database; no cut-off is given here.
What was measured:
Assay type in all cases: functional
[1] = system: Pseudocercospora fijiensis; assay: Inhibition of Mycosphaerella fijiensis mycelial growth
[2] = system: Pseudocercospora fijiensis; assay: Inhibition of Mycosphaerella fijiensis spore germination
In short: (§1)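 Ascospores were exposed to compound at 10, 50 or 100 ppm for 24 h at 27 °C. Germination and germ-tube length were scored microscopically on 50-150 ascospores. Run in quadruplicate.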

[3] = system: Pseudocercospora fijiensis; assay: Inhibition of Mycosphaerella fijiensis mycelial growth at 50 to 100 ppm after 15 days
In short: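 Colonies (2 ± 1 mg) were taken from conidia grown 4 days on PDA. They were placed 20 per dish on PDA holding 10, 50 or 100 ppm compound added in EtOH (max 3.7%). Colony weight was taken at 7 and 15 days (10 colonies each) against EtOH-only blank medium. Run in quadruplicate and analysed by one-way ANOVA.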

[4] = system: Pseudocercospora fijiensis; assay: Growth inhibition of Mycosphaerella fijiensis by microtitre plate photometric assay
In short: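 Mycelial fragments came from monosporic PDA subcultures of several strains grown 15-20 days at 27 °C. They were bead-vortexed, filtered at 100 µm, counted and set to 2 × 10⁴–2 × 10⁶ fragments/mL. Cultures ran in Sabouraud broth with final 0, 5, 10, 20, 30, 40, 50 ppm at 27 °C. OD595 was read daily up to 17 days. IC50 is 50% growth inhibition versus compound-free inoculum.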

[5] = system: Pseudocercospora fijiensis; assay: Inhibition of Mycosphaerella fijiensis spore germination at 50 to 100 ppm; in short: as §1

| SMILES | Activity [1] | Activity [2] | Activity [3] | IC50 [4] [ppm] | Activity [5] |
| --- | --- | --- | --- | --- | --- |
| O=C1C=Cc2cccc3cccc1c23 | Active | Active | Active | – | – |
| O=C1C(O)=Cc2cccc3cccc1c23 | – | – | Active | 23.4 | Active |
| COc1ccc(-c2ccc3cccc4c3c2C(=O)C=C4)cc1 | Active | – | – | – | – |
| COC1=Cc2cccc3cccc(c23)C1=O | – | – | Active | 19.3 | Active |
